# hERG rescue = hERG rescue from dofetilide block, primary screen, cell-based, CHO-hERG, FluxOR thallium flux, dofetilide IC70; hit rate 0.51% among 310,000; activation (rescue from dofetilide block), less the hit threshold, % at 10 µM; Voltage-gated inwardly rectifying potassium channel KCNH2 (Homo sapiens), Q12809; dofetilide IC70 present;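 active means activation above the mean of controls blocked by dofetilide plus 5 SD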;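 further: thallium influx through hERG after potassium depolarization seen as dye fluorescence rise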
# KCNQ1 block = inhibitors of human KCNQ1 channel, primary screen, cell-based, thallium flux, high-throughput | Potassium voltage-gated channel subfamily KQT member 1 (Homo sapiens), P51787 | hit rate 1.3% among 310,000 | CHO-K1 KCNQ1, FluxOR thallium flux fluorescence; stronger effect = higher value | AID 2642, 2010 | B-score at 10 µM;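 active means compounds whose thallium flux B-score, printed positive for inhibition, exceeds three library SD while starting fluorescence stays within three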;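 further: channel opened by potassium depolarization with thallium stimulus after 20 min compound exposure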
# KCNK3 inh = human KCNK3 channel inhibitors, primary screen, CHO cells, FluxOR thallium flux, B-score; B-score at 10 µM; Potassium channel subfamily K member 3 (Homo sapiens), O14649; FluxOR fluorescence; stronger effect = lower value; hit rate 0.84% among 340,000; AID 602410, 2012;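 active means B-score under library mean minus 4 SD, starting fluorescence ratio at most library mean plus 5 SD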;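 further: more negative B-score means stronger inhibition of thallium flux through KCNK3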
# Kir21 block = inhibitors of mouse Kir2.1 inward-rectifier potassium channel; Inward rectifier potassium channel 2 (Mus musculus), P35561; B-score at 10 µM; hit rate 0.85% among 310,000; HEK293-Kir2.1, FluxOR thallium flux fluorescence; stronger effect = lower value;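 active means fluorescence ratio B-score at or below minus 3 SD of library scores, with starting-brightness B-score within 2 SD, cut at about -4.2 in these data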;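 further: channel flux triggered by added potassium and thallium sulfate stimulus; B-score of peak minus minimum fluorescence over baseline after thallium stimulus; more negative B-score means stronger Kir2.1 block with less thallium influx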
# KCNK9 block = KCNK9 potassium channel inhibitors, primary screen, HEK293 cells, thallium flux; Potassium channel subfamily K member 9 (Homo sapiens), Q9NPC2; FluxOR thallium flux fluorescence; stronger effect = lower value; B-score at 10 µM; hit rate 1.2% among 310,000; AID 488922, 2010;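 active means ratio B-score over 3 SD below the library mean, with starting fluorescence within 5 SD of its mean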;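 further: negative B-score means less thallium flux so channel inhibition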
# KCNQ1 act = potentiators or activators of KCNQ1 channel, primary screen, cell-based, thallium flux, high-throughput. Potassium voltage-gated channel subfamily KQT member 1 (Homo sapiens), P51787. CHO-K1 KCNQ1, thallium flux FluxOR fluorescence; stronger effect = higher value. B-score at 10 µM. hit rate 0.35% among 310,000. AID 2648, 2010;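 active means fluorescence ratio B-score, a plate-corrected score, at least three library SD, with initial intensity B-score within 5 SD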
#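 Doses: Single concentration per compound, DMSO matched to controls | Test system: KCNQ1-transfected CHO-K1 cells | Timing: 90 min dye loading and 20 min compound exposure, both at room temperature | Measured by: Kinetic FluxOR thallium fluorescence, 10-s 1-Hz baseline, 110-s post-stimulus read | Medium: Assay buffer with matched DMSO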
# KCNQ1 block val = KCNQ1 potassium channel inhibitors, confirmation, cell-based, Tl flux, duplicate. hit rate 93% among 1,600. shares compounds with KCNQ1 block. AID 588353, 2011. KCNQ1 cell line, FluxOR thallium flux fluorescence. inhibition, % at 10 µM;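 active means primary screen active, with duplicate mean exceeding buffer control mean plus 3 SD of buffer wells, cut at about 28% in these data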
# CHO KCNQ1 ctr = thallium flux effects in parental CHO cells, counter-screen for KCNQ1 inhibitor project, cell-based, Tl flux; AID 588366, 2011; parental CHO-K1, FluxOR thallium flux fluorescence ratio; stronger effect = lower value; zero means no signal rise above baseline; shares compounds with KCNQ1 block; fluorescence ratio (Tl flux) at 10 µM; hit rate 21% among 1,600;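 active means mean of duplicate thallium-flux fluorescence ratios in parental host cells more than 5 SD below the buffer control mean, cut at about 0.38 in these data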;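 further: ratio is peak minus minimum fluorescence divided by baseline fluorescence; actives read low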
# KCNQ1 ephys val = KCNQ1 channel inhibitors, confirmation, orthogonal assay, cell-based, automated electrophysiology; calls only at 10 µM; hit rate 20% among 490; shares compounds with KCNQ1 block; KCNQ1-CHO cells, automated patch clamp current; AID 624120, 2012;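 active means KCNQ1 current drop exceeding 3 SD of negative control wells, seen in both duplicate runs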;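 further: steady state current during a 2 s step from -80 to +40 mV; negative values mean current inhibition and positive values mean potentiation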
# KCNQ2 inh = KCNQ2 channel inhibition, selectivity assay for KCNQ1 inhibitor project, cell-based | KCNQ2 cells, FluxOR thallium flux fluorescence | shares compounds with KCNQ1 block | inhibition, % at 10 µM | hit rate 71% among 1,600 | AID 651746, 2012;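 active means mean percent inhibition of the KCNQ2 thallium signal more than 5 SD above the buffer-only control wells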;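 further: KCNQ2 expressed in CHO cells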
# KCNQ1-KCNE1 inh = KCNQ1/KCNE1 channel inhibition, selectivity assay for KCNQ1 inhibitor project, CHO-K1 cells, thallium flux, FluxOR; hit rate 77% among 1,600; FluxOR thallium flux fluorescence; shares compounds with KCNQ1 block; inhibition, % at 10 µM;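 active means mean percent inhibition of duplicate wells above the buffer-only control mean plus 3 SD of those controls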
# Target sequence (P51787 whole entry, looked up): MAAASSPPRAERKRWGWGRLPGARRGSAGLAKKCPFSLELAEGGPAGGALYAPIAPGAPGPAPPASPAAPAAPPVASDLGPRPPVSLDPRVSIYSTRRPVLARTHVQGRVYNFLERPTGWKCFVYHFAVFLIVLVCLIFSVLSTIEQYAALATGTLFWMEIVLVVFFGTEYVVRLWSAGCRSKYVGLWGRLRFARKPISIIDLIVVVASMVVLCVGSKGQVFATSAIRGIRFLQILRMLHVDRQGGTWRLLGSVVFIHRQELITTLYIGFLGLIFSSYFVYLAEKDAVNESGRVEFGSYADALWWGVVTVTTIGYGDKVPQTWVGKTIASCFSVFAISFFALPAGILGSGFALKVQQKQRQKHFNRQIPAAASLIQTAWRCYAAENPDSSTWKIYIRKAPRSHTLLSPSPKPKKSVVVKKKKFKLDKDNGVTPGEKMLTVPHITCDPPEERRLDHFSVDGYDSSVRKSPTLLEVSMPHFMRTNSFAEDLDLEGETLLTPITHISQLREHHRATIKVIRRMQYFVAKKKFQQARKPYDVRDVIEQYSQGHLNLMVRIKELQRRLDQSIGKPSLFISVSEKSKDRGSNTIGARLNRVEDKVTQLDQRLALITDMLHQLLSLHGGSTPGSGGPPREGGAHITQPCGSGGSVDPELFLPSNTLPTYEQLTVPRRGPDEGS
# A number is an active result; n = inactive; x = not tested or not shown; + = active, no number. Sampled rows, rich in hits. Any-hit rate of the full collection: about 3.8%.
SMILES,hERG rescue,KCNQ1 block,KCNK3 inh,Kir21 block,KCNK9 block,KCNQ1 act,KCNQ1 block val,CHO KCNQ1 ctr,KCNQ2 inh,KCNQ1-KCNE1 inh,others
COC(=O)Cc1nc(Nc2ccccc2)sc1C,n,7,n,n,n,n,47,n,n,46%,
CN(C(=O)Cn1c(=O)oc2cc(S(=O)(=O)N3CCCC3)ccc21)C1CCCCC1,n,n,n,n,n,n,x,x,x,x,
CCN1C(=O)C(CC(=O)Nc2ccc(Br)cc2)N(CCCc2ccccc2)C1=S (configuration not stated),n,8,n,n,n,n,140,0.33,115%,196%,
C=CCOC(=O)C1=C(C)NC(C)=C(C(=O)OCC=C)C1/C=C/c1ccccc1,n,12,-11,n,n,n,135,n,101%,126%,KCNQ1 ephys val=n
Fc1ccc(NC(=S)Nc2cccnc2)cc1Cl,n,8,n,n,n,n,66.5,n,n,34.5%,
CN(C)c1nc(N)c([N+](=O)[O-])c(N2CCCCCC2)n1,n,n,n,n,n,n,x,x,x,x,
CC(=O)Nc1sc(/C(C#N)=C/c2ccc(Cl)c(Cl)c2)nc1-c1ccc(C)cc1,n,16,n,n,n,n,+,0.23,n,n,
O=C(O)/C=C\C(=O)Nc1ccc(N2CCN(c3ccc(Cl)cc3)CC2)cc1,n,n,n,n,n,n,x,x,x,x,
COc1ccc(C2=CC(=O)C[C@H](c3ccc(Cl)cc3)C2)cn1,x,x,n,x,x,x,x,x,x,x,
CC1C(=O)C(C)C(c2cc(Cl)ccc2O)NC1c1cc(Cl)ccc1O (configuration not stated),n,10,n,n,n,n,83.5,n,82.7%,122.5%,
CCn1nccc1C(=O)Nc1cc(Cl)cc(Cl)c1,n,6,n,n,-6.66,n,31.0,n,n,n,
Cc1cccc(NC(=O)c2cc3n(n2)C(C(F)(F)F)CC(c2ccc4c(c2)OCO4)N3)c1 (configuration not stated),n,8,n,n,n,n,126.0,n,104.3%,94.5%,KCNQ1 ephys val=n
O=C(CSc1ccc2ccccc2c1)Nc1ccncc1,n,7,n,n,n,n,90.5,n,75.3%,n,KCNQ1 ephys val=n
CCOC(=O)c1c(C)n(C)c2cc(Br)c(O)c(O)c12,n,6,n,n,n,n,n,n,59.3%,n,
Cc1ccc(C)c(NC(=O)CN(C)C(=O)c2cc3ccccc3oc2=O)c1,x,x,n,x,x,x,x,x,x,x,
O=C(CSc1ncc(C(F)(F)F)cc1Cl)N1CCN(S(=O)(=O)c2ccccc2)CC1,n,n,n,n,n,n,x,x,x,x,
Cc1ncc(N=Nc2ccc(F)cc2)c(-c2ccc(Cl)cc2)n1,n,n,n,n,n,n,x,x,x,x,
COc1ccc(-c2csc3ncnc(N4CCN(S(=O)(=O)c5ccc(C(C)=O)cc5)CC4)c23)cc1,n,8,n,n,n,n,67.0,n,89.3%,36.5%,
COc1ccccc1COCC(O)CN1CCCCC1CO (configuration not stated),n,n,n,n,n,n,x,x,x,x,
CCCCOc1cccc(C2C(C(=O)c3ccc(C)o3)=C(O)C(=O)N2c2nnc(C)s2)c1 (configuration not stated),n,9,n,n,n,n,146.5,0.345,104.7%,n,
CCOc1ccc(NC(=S)NCc2ccc3c(c2)OCO3)cc1,n,6,n,n,n,n,39.5,n,95.7%,38.0%,
CCn1c(=O)c(C(=O)Nc2ccsc2C(=O)OC)c(O)c2ccccc21,n,n,x,n,n,n,x,x,x,x,
Fc1ccc(F)c(NC(=S)NCCc2ccccc2)c1,n,7,n,n,n,n,53.0,n,81.0%,71.0%,
CC(=O)N1CCN(c2ccc(NCc3ccc(-c4cccc(Cl)c4)o3)cc2)CC1,x,x,n,x,x,x,x,x,x,x,
CCCCCCCCCCCCCCCC[N+](C)(C)CCl,x,x,n,x,x,x,x,x,x,x,
SMILES,hERG rescue,KCNQ1 block,KCNK3 inh,Kir21 block,KCNK9 block,KCNQ1 act,KCNQ1 block val,CHO KCNQ1 ctr,KCNQ2 inh,KCNQ1-KCNE1 inh,others
Cc1ccc(OCC(O)Cn2c(=N)n(Cc3ccccc3)c3ccccc32)cc1 (configuration not stated),n,8,n,-6,n,n,78,n,93%,36%,
CC(=O)c1cccc(NC(=O)CSc2nc(=O)n(CCN3CCOCC3)c3c2CCC3)c1,n,n,n,n,n,n,x,x,x,x,
N#Cc1cc2c(nc1SCC1COc3ccccc3O1)CCC2 (configuration not stated),n,8,n,n,n,n,105.5,n,98.7%,124.0%,
c1ccc(-c2cn3nc4c(nc3n2)CCCC4)cc1,n,8,n,n,n,n,39.5,n,76.3%,75.5%,
CCN1CCN(CCCOc2ccccc2-c2ccccc2)CC1,n,n,n,n,n,n,x,x,x,x,
CCc1nc(SCC(=O)NNC(=O)c2ccc(OC)cc2)c2ccccc2n1,n,n,n,n,n,n,x,x,x,x,
CCn1nc(C)c(CNC(=O)c2cc(COc3ccc(F)cc3Cl)on2)c1C,n,8,n,n,n,n,40,n,n,n,
O=c1c2ccccc2ncn1-c1ccc(Br)cc1[N+](=O)[O-],n,n,n,n,n,n,x,x,x,x,
COc1ccc(N=C2SC(CC(=O)Nc3ccccc3)C(=O)N2Cc2ccccn2)cc1 (configuration not stated),n,n,n,n,n,n,x,x,x,x,
O=C(CN1CCCCC1)Nc1c2c(nc3ccccc13)N(c1ccccc1)CC2,n,n,n,n,n,n,x,x,x,x,
COc1ccc(S(=O)(=O)n2nc(-n3c(C)ccc3C)c3c(F)cccc32)cc1OC,n,9,n,n,n,n,124.5,n,106.7%,138.0%,KCNQ1 ephys val=n
